In ChEMBL document CHEMBL4834407, “Antiplasmodial Oleanane Triterpenoids from Terminalia albida Root Bark” (J Nat Prod, 2021):

What was measured:
Staphylococcus aureus = experiment: Antibacterial activity against Staphylococcus aureus ATCC6538; assay type: functional, organism-based
Method in brief: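 S. aureus panel with doxycycline as reference drug; IC50 reported in µM.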

Candida albicans = experiment: Antifungal activity against Candida albicans ATCC59630; assay type: functional, organism-based
Method in brief: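 C. albicans panel with flucytosine as reference drug; IC50 reported in µM.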

Plasmodium falciparum = experiment: Antiplasmodial activity against chloroquine-resistant Plasmodium falciparum K1 measured after 72 hrs by lactate dehydrogenase assay; assay type: functional, organism-based; details: K1, 72 h
Method in brief: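 In vitro lactate dehydrogenase read-out on the chloroquine-resistant P. falciparum K1 strain; chloroquine was the reference drug.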

[1] = Cytotoxicity against human MRC5 cells measured after 7 days by MTT assay; assay type: cell-based; details: time 7 day
Method in brief: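 MRC-5 human foetal lung fibroblasts; tamoxifen as positive control; IC50 reported in µM.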

[2] = Selectivity index, ratio of CC50 for cytotoxicity against human MRC5 cells to IC50 for antiplasmodial activity against chloroquine-resistant plasmodium falciparum K1; assay type: toxicity, cell-based; details: read-out: Ratio CC50/IC50
Method in brief: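 Ratio of the MRC-5 value (human foetal lung fibroblasts, tamoxifen as cytotoxicity control) to the P. falciparum K1 value (lactate dehydrogenase assay, chloroquine control).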

Row | Compound | IC50 (Staphylococcus aureus) [µM] | IC50 (Candida albicans) [µM] | IC50 (Plasmodium falciparum) [µM] | CC50 at 168 h [1] [µM] | selectivity ratio [2]
1 | CC1(C)CC[C@]2(C(=O)O[C@@H]3O[C@H](CO)[C@@H](O)[C@H](O)[C@H]3O)CC[C@]3(C)C(=CC(=O)[C@@H]4[C@@]5(C)C[C@@H](O)[C@H](O)[C@](C)(CO)[C@@H]5CC[C@]43C)[C@@H]2[C@H]1O | > 64 | > 64 | 9.1 | > 64 | > 7
2 | C[C@H]1c2cccc(O)c2C(=O)C2=C(O)[C@]3(O)C(=O)C(C(N)=O)=C(O)[C@@H](N(C)C)[C@@H]3[C@@H](O)[C@@H]21 [DOXYCYCLINE] | 0.28 | – | – | – | –
3 | C[C@]1(CO)CC[C@]2(C(=O)O)CC[C@]3(C)C(=CC[C@@H]4[C@@]5(C)C[C@@H](O)[C@H](O)[C@@](C)(CO)[C@@H]5CC[C@]43C)[C@@H]2C1 | > 64 | > 64 | 48.9 | > 64 | > 1.31
4 | CC1(C)CC[C@]2(C(=O)O)CC[C@]3(C)C(=CC(=O)[C@@H]4[C@@]5(C)C[C@@H](O)[C@H](O)[C@](C)(CO)[C@@H]5CC[C@]43C)[C@@H]2[C@@H]1O | > 64 | > 64 | 6.1 | > 64 | > 10.5
5 | CC1(C)CC[C@]2(C(=O)O[C@@H]3O[C@H](CO)[C@@H](O)[C@H](O)[C@H]3O)CC[C@]3(C)C(=CC(=O)[C@@H]4[C@@]5(C)C[C@@H](O)[C@H](O)[C@@](C)(CO)[C@@H]5CC[C@]43C)[C@@H]2[C@H]1O | > 64 | > 64 | 11.3 | > 64 | > 5.7
6 | CC1(C)CC[C@]2(C(=O)O)CC[C@]3(C)C(=CC(=O)[C@@H]4[C@@]5(C)C[C@@H](O)[C@H](O)[C@@](C)(CO)[C@@H]5CC[C@]43C)[C@@H]2[C@H]1O | > 64 | > 64 | 10.1 | > 64 | > 6.3
7 | CC1(C)CC[C@]2(C(=O)O[C@@H]3O[C@H](CO)[C@@H](O)[C@H](O)[C@H]3O)CC[C@]3(C)C(=CC(=O)[C@@H]4[C@@]5(C)C[C@@H](O)[C@H](O)[C@@](C)(CO)[C@@H]5CC[C@]43C)[C@@H]2[C@@H]1O | > 64 | > 64 | 13.9 | > 64 | > 4.6
8 | CC1(C)C=C2C3=CC(=O)[C@@H]4[C@@]5(C)C[C@@H](O)[C@H](O)[C@@](C)(CO)[C@@H]5CC[C@@]4(C)[C@]3(C)CC[C@@]2(C(=O)O)CC1 | > 64 | > 64 | 6.9 | > 64 | > 9.27
9 | CC1(C)CC[C@]2(C(=O)O)CC[C@]3(C)C(=CC(=O)[C@@H]4[C@@]5(C)C[C@@H](O)[C@H](O)[C@](C)(CO)[C@@H]5CC[C@]43C)[C@@H]2[C@H]1O | > 64 | > 64 | 6.1 | > 64 | > 10.5
10 | Nc1nc(=O)[nH]cc1F [FLUCYTOSINE] | – | 0.7 | – | – | –
